Measurements of several laboratories.
Target: Serine/threonine-protein kinase N2 (PKN2, Homo sapiens, UniProt Q16513)

Structure (SMILES)	effect on	action	method	cells	concentration	quantity	value
O=C(Nc1cnc(Oc2ccc(F)cc2)nc1)N1CCc2ncccc2[C@@H]1c1ccc(F)cc1	cell-free assay	–	competition with immobilised ligand	–	1 µM	remaining binding	78%
Cn1c2c(c3ccc(Cl)c(Cl)c31)C(C#N)C1(CCCC1)NC2=O (centres unmarked)	thermal stability	–	DSF	–	10 µM	ΔTm	0 °C
CN(c1ncccc1CNc1nc(Nc2ccc3c(c2)CC(=O)N3)ncc1C(F)(F)F)S(C)(=O)=O	enzyme activity	inhibitor	–	–	1 µM	inhibition	47%
Cc1cnc(NC2CCOCC2)nc1-n1cnc(C(=O)NC(CN)c2cc(F)cc(Cl)c2)c1 (centres unmarked)	enzyme activity	inhibitor	radiometric	–	1 µM	remaining activity	63%
CCCS(=O)(=O)Nc1ccc(F)c(C(=O)c2c[nH]c3ncc(-c4ccc(Cl)cc4)cc23)c1F	enzyme activity	inhibitor	–	–	1 µM	inhibition	< 10%
O=C1Nc2ccc(Cl)cc2C1=Cc1cc(Cl)c(O)c(Cl)c1	cell-free assay	–	–	–	0.5 µM	remaining signal	114%
CNC(=O)c1cc(Oc2ccc(NC(=O)Nc3ccc(Cl)c(C(F)(F)F)c3)cc2)ccn1	enzyme activity	inhibitor	–	–	0.3 µM	inhibition	10%
CC(C)(C)C(=O)c1sc(NC2CCCCC2)nc1N	enzyme activity	inhibitor	–	–	10 µM	remaining activity	95%
COc1cc(-c2cc(-c3ccc(N4CCNCC4)cc3)cnc2C)cc(OC)c1OC	enzyme activity	inhibitor	–	–	0.1 µM	inhibition	4%
CCCOc1ccc(OC)c(F)c1C(=O)c1ccc(C(=O)N[C@@H]2CNC[C@H]2NC(=O)c2ccc3[nH]ncc3c2)cc1	enzyme activity	inhibitor	–	–	10 µM	remaining activity	-1%
Nc1nc(Nc2ccccc2)sc1C(=O)c1c(F)cccc1F	enzyme activity	inhibitor	–	–	10 µM	remaining activity	57%
CNC(=O)Nc1ccc2c(c1)CC[C@@]21OC(=O)N(CC(=O)N(Cc2ccc(F)cc2)[C@@H](C)C(F)(F)F)C1=O	cell-free assay	–	competition with immobilised ligand	–	1 µM	remaining binding	97%
COc1cc(/C=C/C(=O)CC(=O)/C=C/c2ccc(O)c(OC)c2)ccc1O	enzyme activity	inhibitor	–	–	1 µM	activity vs control	114%
COc1cccc2c(NCc3ccccc3)nc(-n3c(N)nc4ccccc43)nc12	target engagement in cells	inhibitor	chemoproteomics	–	20 mM	inhibition	-3.6%
CO[C@H]1CC[C@H](CNc2ccc(S(=O)(=O)NC(=O)c3ccc(N4CCN(CC5=C(c6ccc(Cl)cc6)CC(C)(C)CC5)CC4)cc3Oc3cnc4[nH]ccc4c3)cc2[N+](=O)[O-])CC1	cell-free assay	–	competition with immobilised ligand	–	1 µM	remaining binding	97%
CCN(CC)c1ccc(C2=NNC(=O)CC2C)cc1[N+](=O)[O-] (centres unmarked)	enzyme activity	inhibitor	–	–	10 µM	remaining activity	94%
Cc1sc(C(=O)NC2COC2)cc1-n1cc(NC(=O)Nc2c(F)cccc2Cl)cn1	enzyme activity	inhibitor	–	–	10 µM	remaining activity	87.1%
CCCOc1ccc([C@H]2[C@H](C(=O)O)[C@@H](c3ccc4c(c3)OCO4)CN2CC(=O)Nc2c(CC)cccc2CC)cc1	cell-free assay	–	competition with immobilised ligand	–	1 µM	remaining binding	100%

Structure (SMILES)	effect on	action	method	cells	concentration	quantity	value
Cc1ccc(Nc2nccc(N(C)c3ccc4c(C)n(C)nc4c3)n2)cc1S(N)(=O)=O	enzyme activity	inhibitor	–	–	10 µM	inhibition	34%
CC(C)(C)c1nc(-c2cccc(NS(=O)(=O)c3c(F)cccc3F)c2F)c(-c2ccnc(N)n2)s1	enzyme activity	inhibitor	radiometric	–	1 µM	remaining activity	78%
CNCc1ccc(-c2cc(-c3nc(-c4ccc(S(=O)(=O)C(C)C)cc4)cnc3N)on2)cc1	enzyme activity	inhibitor	–	–	0.4 µM	inhibition	59%
COc1ccc2c(O[C@@H]3C[C@H]4C(=O)N[C@]5(C(=O)O)CC5/C=C\CCCCC[C@H](NC(=O)OC5CCCC5)C(=O)N4C3)cc(-c3csc(NC(=O)C(C)C)n3)nc2c1C (some centres unmarked)	cell-free assay	–	competition with immobilised ligand	–	1 µM	remaining binding	67%
c1ccc(CNc2nc(N3CCOc4ccccc43)nc3c2CCCC3)cc1	target engagement in cells	inhibitor	chemoproteomics	–	20 mM	inhibition	9.1%
Cc1ccc(C(=O)NCc2ccsc2)cc1C#Cc1cn(C(C)C)c2ncnc(N)c12	enzyme activity	inhibitor	–	–	1 µM	activity vs control	113%
Cn1c2c(Cl)c(Cl)ccc2c2cc[nH]c(=O)c21	thermal stability	–	DSF	–	10 µM	ΔTm	1.3 °C
COc1cc(Nc2cnc(C#N)c(O[C@H](C)CN(C)C)n2)ncc1-c1cnn(C)c1	enzyme activity	inhibitor	radiometric	–	1 µM	remaining activity	87%
FC(F)c1nc2ccccc2n1-c1nc(N2CCOCC2)nc(N2CCOCC2)n1	enzyme activity	inhibitor	–	–	10 µM	remaining activity	82%
N#CCCc1ccc2c(c1)-c1[nH]c3ccc([N+](=O)[O-])cc3c1CC(=O)N2	cell-free assay	–	–	–	0.5 µM	remaining signal	77.9%
CNc1cc(Oc2cc(C(=O)Nc3cc(N4CCN(C)CC4)cc(C(F)(F)F)c3)ccc2C)ncn1	target engagement in cells	inhibitor	chemoproteomics	Huh-7	1 µM	inhibition	-99.7%
O=C(NS(=O)(=O)c1ccc(NCC2CCOCC2)c([N+](=O)[O-])c1)c1ccc(N2CCN(Cc3ccc(C(F)(F)F)cc3-c3ccc(Cl)cc3)CC2)cc1Oc1cnc2[nH]ccc2c1	cell-free assay	–	competition with immobilised ligand	–	1 µM	remaining binding	93%
CCN(CC)CCNC(=O)c1c(C)[nH]c(/C=C2\C(=O)Nc3ccc(F)cc32)c1C	enzyme activity	inhibitor	–	–	0.3 µM	inhibition	24%
CCC(=O)N[C@H]1CC[C@@H](C(=O)N(C)c2ccc(-c3nc4ccccc4o3)cc2)C1	cell-free assay	–	competition with immobilised ligand	–	1 µM	remaining binding	100%
Nc1ncnc2occ(-c3ccc(NC(=O)Nc4cc(C(F)(F)F)ccc4F)cc3)c12	cell-free assay	inhibitor	–	–	20 µM	remaining signal	58%
Cc1nc(Cc2cccc(C(F)(F)F)c2)sc1-c1ccc(C(N)=O)nc1	cell-free assay	–	competition with immobilised ligand	–	1 µM	remaining binding	91%
Cc1ccc(C(=O)Nc2ccc(CN3CCN(C)CC3)c(C(F)(F)F)c2)cc1C#Cc1cnc2cccnn12	enzyme activity	inhibitor	–	–	23.5 nM	remaining activity	99%
